An excerpt weighted towards active compounds, which were near 2% of everything screened.
TRPML3 agonist: agonists of human TRPML3 channel; 220,000 compounds, 0.29% hits; HEK293 TRPML3-YFP, Fluo-8 calcium fluorescence; 100% = the carbachol control signal; Q8TDD5; AID 1448; activation, % at 3 µM;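 active = activation above its plate's cutoff, the mean activation of the plate's test wells plus 3 SD, cut at about 12% in these data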;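 note: 0% = DMSO only wells and 100% = carbachol wells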
Target sequence (Q8TDD5 whole entry, looked up): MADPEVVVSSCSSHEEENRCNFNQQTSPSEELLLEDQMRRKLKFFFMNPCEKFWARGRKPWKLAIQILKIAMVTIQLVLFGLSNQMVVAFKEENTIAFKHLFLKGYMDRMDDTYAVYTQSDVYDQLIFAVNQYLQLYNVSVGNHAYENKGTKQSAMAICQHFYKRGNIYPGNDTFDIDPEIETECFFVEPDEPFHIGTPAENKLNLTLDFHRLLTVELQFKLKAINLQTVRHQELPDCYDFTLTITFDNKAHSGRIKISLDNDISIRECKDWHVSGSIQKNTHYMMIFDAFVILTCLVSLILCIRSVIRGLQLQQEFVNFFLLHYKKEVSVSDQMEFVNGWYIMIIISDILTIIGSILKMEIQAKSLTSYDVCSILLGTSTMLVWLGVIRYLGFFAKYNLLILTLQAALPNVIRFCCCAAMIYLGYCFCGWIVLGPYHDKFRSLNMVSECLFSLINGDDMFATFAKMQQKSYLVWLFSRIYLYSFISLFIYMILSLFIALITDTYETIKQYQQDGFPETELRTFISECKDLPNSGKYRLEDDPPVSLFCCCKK
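Material: TRPML3-YFP stable HEK293 cells | Dosing: One concentration, 3 µM nominal, 0.3% DMSO | Timing: 125 s total fluorescence read per well | Technique: Fluo-8 calcium dye fluorescence, ex 470-495, em 515-575 nm | Measure: Percent activation from peak-to-basal fluorescence ratio, scaled between DMSO and carbachol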
CRFBP-R2 agonist: agonists of human CRF-binding protein/CRF-R2 receptor complex; HEK293 CRF-R2/CRF-BP, calcium dye fluorescence (FLIPR); percent of saturating CRF peptide response; activation, % at 13.2 µM; 350,000 compounds, 0.46% hits; AID 588473;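 active = activation of at least 50%, plus an integration ratio under a set limit after plate pattern correction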;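 note: plate controls were neutral control wells without compound for no effect and CRF at EC100 for full effect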
zfTRPN1 agonist: agonists of zebrafish TRPN1 channel | HEK293 zebrafish TRPN1-YFP, Fluo-8 calcium fluorescence; 100% = response to 87 µM carbachol | activation, % at 3 µM | 220,000 compounds, 0.18% hits | AID 1424;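 active = activation above its plate's cutoff, the mean activation of test wells on that plate plus 3 SD, cut at about 19% in these data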;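 note: 0% = DMSO alone and 100% = 87 µM carbachol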
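Material: zebrafish TRPN1-YFP in HEK293 cells; Doses: single test compound dose, 3 µM nominal, 0.3% DMSO; Timing: dye loading 1 h at 37 °C, then 30 min room temperature; Technique: intracellular calcium fluorescence with Fluo-8; Benchmarks: high carbachol 87 µM, low DMSO alone.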
GPR7 antagonist: antagonists of human GPR7 (neuropeptides B/W receptor 1); P48145; GPR7-expressing cells, fluorescence antagonist assay; inhibition, % at 4.4 µM; 290,000 compounds, 1.1% hits; in the data active = inhibition above about 16%, passing the limit was not always enough;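 note: cells stimulated with the agonist NPW; 0% = agonist with vehicle and 100% = vehicle without agonist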
CRFR2-BP antag: CRF-BP/CRF-R2 complex antagonism; 350,000 compounds, 0.59% hits; inhibition, % at 11.8 µM; HEK293 CRF-R2/CRF-BP, CRF-induced calcium fluorescence;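 active = inhibition of the ligand-induced calcium signal above about 50% at the single tested concentration, limit read from the data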
GPR7 antag cf: human GPR7 antagonism, confirmation assay. shares compounds with GPR7 antagonist. GPR7-expressing cells, calcium fluorescence antagonist mode. inhibition, % at 4.4 µM. 2,400 compounds, 52% hits; in the data active = inhibition above about 24%;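 note: stimulated with the GPR7 agonist NPW; 0% = agonist plus vehicle and 100% = vehicle alone without agonist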
MCHR1 antagonist: MCHR1 (human) antagonism in GPR7 counter-screen; shares compounds with GPR7 antagonist; MCHR1-expressing cells, fluorescence antagonist assay; inhibition, % at 4.4 µM; 2,400 compounds, 62% hits; AID 2148; in the data active = inhibition above about 22%;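 note: 0% = vehicle with agonist and 100% = vehicle without agonist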
The depositor's hits bear a star; . = not tested or not shown.

SMILES | TRPML3 agonist | CRFBP-R2 agonist | zfTRPN1 agonist | GPR7 antagonist | CRFR2-BP antag | GPR7 antag cf | MCHR1 antagonist
COc1cccc(-c2cccc(NC(=O)C3CCN(Cc4ccc(C)o4)CC3)c2)c1 | . | 2 | . | -1 | -5 | . | .
C=CCN1CC(c2nc3ccccc3n2CCOc2ccccc2)CC1=O (configuration not stated) | -1 | -3 | 0 | 33* | 11 | 2 | 7
O=C(CSC1=NS(=O)(=O)c2ccccc21)Nc1ccccc1 | 1 | 0 | 1 | -3 | -21 | . | .
CS/C(=C\[N+](=O)[O-])Nc1ccccc1 | 1 | -1 | 0 | 16 | 1 | . | .
CC(C(=O)OCC(=O)N1CCCCC1)N1C(=O)c2ccccc2C1=O (configuration not stated) | . | 1 | . | . | 12 | . | .
Cn1c(CCNC(=O)c2cc(COc3ccc(F)c(F)c3)on2)nc2ccccc21 | . | 4 | . | -12 | -21 | . | .
Cc1cccc(OCC(=O)N2CCc3ccccc3C2)c1C | . | -1 | . | . | 10 | . | .
Cc1csc(NC(=O)CSc2nnc(Cc3cccn3C)n2CCc2ccccc2)n1 | 0 | -2 | -1 | 28* | -20 | 16 | 16
CCc1ccc(CN2CCC(n3nccc3NC(=O)c3ccccc3C)CC2)cc1 | . | 2 | . | 27* | -25 | 10 | 26*
Cc1cc2nc(-c3ccc(SCc4ccc(C#N)cc4)nc3)[nH]c2cc1C | 0 | 1 | 0 | 33* | 17 | 55* | 66*
CC1CCN(C(=O)c2ccc(NS(=O)(=O)c3ccccc3)cc2)CC1 | . | -2 | . | 3 | 0 | . | .
CCC(C)(C)c1ccc(OCCCC[n+]2ccc(C)cc2)c(C(C)(C)CC)c1 | 0 | 14 | -1 | 69* | -13 | 74* | 83*
CC(=O)c1cccc(NC(=O)CSc2ncc(C(=O)Nc3ccccc3)c(=O)n2C)c1 | . | 1 | . | . | 1 | . | .
O=C(c1ccccc1)c1ccc(Sc2ccc([N+](=O)[O-])cc2)cc1 | 0 | 1 | -2 | 22* | 11 | 22 | 53*
COc1ccc(CNC(=O)C(=O)NCC2CCCN2S(=O)(=O)c2ccccc2)cc1 (configuration not stated) | . | 1 | . | . | 4 | . | .
Cc1ccc(S(=O)(=O)N2CCCN(C(=O)CNC(=O)c3cccc(C)c3)CC2)cc1 | . | -2 | . | . | -2 | . | .
O=C(COC(=O)[C@H](Cc1ccccc1)NC(=O)c1ccco1)Nc1ccccc1 | . | 11 | . | . | 5 | . | .
CCc1ccccc1NC(=O)C1C2C=CC(O2)C1C(=O)O (configuration not stated) | . | 0 | . | -15 | -2 | . | .
O=C(NCc1ccc(F)cc1)C1CCCN(S(=O)(=O)c2ccc(-n3cnnn3)cc2)C1 (configuration not stated) | . | 0 | . | -3 | 9 | . | .
COc1cccc(NC(=O)c2nc(S(C)(=O)=O)ncc2Cl)c1 | . | -1 | . | 33* | -3 | 42* | 33*
COC(=O)c1ccccc1NC(=O)CSc1nc(O)cc(=O)n1C1CCCC1 | 1 | 12 | -1 | -2 | 19 | . | .
Cc1cc(N2CCCCC2)nc(N)n1 | 11 | 235* | 11 | 43* | -47 | 53* | 75*
CCN1CCN(c2c(Cl)cccc2NC(=O)c2ccc([N+](=O)[O-])o2)CC1 | . | . | . | 28* | . | 34* | 34*
COc1ccc(C[C@H]2CN3C(=NC[C@@H]3Cc3ccccc3)N2CCNC(=O)CCC2CCCCC2)cc1 | 0 | -1 | -2 | 37* | -13 | 52* | 39*
O=C(Cc1c(O)c2ccccc2[nH]c1=O)N(Cc1ccccc1)Cc1ccccc1 | 1 | 1 | 2 | 9 | -5 | . | .
CC(C)NS(=O)(=O)c1ccc(CCC(=O)N2CCCCC2)cc1 | 1 | -2 | 2 | 23* | -2 | -12 | 2
Cc1ccc(NC(=O)CSc2ncnc3ccccc23)cc1S(=O)(=O)N1CCCCC1 | 1 | 0 | 5 | 23* | -6 | 58* | 63*
CN(Cc1cccnc1)C(=O)c1ccc2nc(Cc3ccccc3F)oc2c1 | . | 4 | . | -10 | -9 | . | .
